In test [1] the target is T1, Nitric oxide synthase, inducible (Mus musculus) (UniProt P29477).
T1 sequence (whole entry): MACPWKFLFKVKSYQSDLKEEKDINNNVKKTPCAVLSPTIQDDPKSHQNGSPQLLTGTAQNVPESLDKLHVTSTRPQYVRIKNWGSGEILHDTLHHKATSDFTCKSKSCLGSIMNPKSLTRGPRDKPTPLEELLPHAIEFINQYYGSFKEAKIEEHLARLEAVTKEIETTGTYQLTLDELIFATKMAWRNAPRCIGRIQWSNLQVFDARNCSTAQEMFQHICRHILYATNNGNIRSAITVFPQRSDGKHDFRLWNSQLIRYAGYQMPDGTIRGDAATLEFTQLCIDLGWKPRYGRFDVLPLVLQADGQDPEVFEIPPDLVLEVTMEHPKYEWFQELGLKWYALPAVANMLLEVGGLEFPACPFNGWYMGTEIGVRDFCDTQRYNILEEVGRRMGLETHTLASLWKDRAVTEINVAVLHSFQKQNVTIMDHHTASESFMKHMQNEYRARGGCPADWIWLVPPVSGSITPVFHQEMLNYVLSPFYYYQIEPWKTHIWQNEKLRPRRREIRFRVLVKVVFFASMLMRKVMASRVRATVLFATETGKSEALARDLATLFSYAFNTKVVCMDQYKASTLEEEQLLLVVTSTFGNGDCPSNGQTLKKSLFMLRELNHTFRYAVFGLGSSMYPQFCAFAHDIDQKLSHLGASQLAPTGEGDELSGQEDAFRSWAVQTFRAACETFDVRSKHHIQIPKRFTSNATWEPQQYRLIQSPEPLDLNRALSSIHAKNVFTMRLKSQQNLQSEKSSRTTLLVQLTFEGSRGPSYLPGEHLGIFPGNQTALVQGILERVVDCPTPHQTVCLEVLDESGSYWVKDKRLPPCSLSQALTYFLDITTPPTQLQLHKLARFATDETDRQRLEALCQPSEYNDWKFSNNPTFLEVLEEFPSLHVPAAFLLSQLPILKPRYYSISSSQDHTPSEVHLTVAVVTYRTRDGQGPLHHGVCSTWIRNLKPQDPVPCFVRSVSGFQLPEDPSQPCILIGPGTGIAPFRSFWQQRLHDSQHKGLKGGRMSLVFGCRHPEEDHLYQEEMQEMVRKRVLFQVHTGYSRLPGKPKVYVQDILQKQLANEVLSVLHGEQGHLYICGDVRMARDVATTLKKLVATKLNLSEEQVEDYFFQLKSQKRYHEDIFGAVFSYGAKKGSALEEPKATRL
Description: Inhibitory activity against inducible nitric oxide synthase (iNOS) at 100 uM. On the set-up: scale not given: the % may be the effect or the level left. An outline of the steps: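 Single-point screen against murine macrophage iNOS: enzyme residual activity measured at 100 μM inhibitor. NO formation monitored by hemoglobin capture assay with a UV/vis spectrophotometer.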

Test [2] has as its target T2, Nitric oxide synthase 1 (Rattus norvegicus, UniProt P29476). Description: Inhibitory activity against neuronal nitric oxide synthase (nNOS).
In test [3] the target is T3, Nitric oxide synthase, inducible (Mus musculus, UniProt P29477).
T3 sequence (P29477 whole entry): T1 sequence (whole entry)
Description: Inhibitory activity against inducible nitric oxide synthase (iNOS).

Test [4] deals with T2, Nitric oxide synthase 1. Description: Binding affinity towards neuronal nitric oxide synthase (nNOS).
Test [5] concerns the target T3, Nitric oxide synthase, inducible.
In another test the target is T4, Nitric oxide synthase 3 (Bos taurus, UniProt P29473).
T4 sequence (P29473 whole entry): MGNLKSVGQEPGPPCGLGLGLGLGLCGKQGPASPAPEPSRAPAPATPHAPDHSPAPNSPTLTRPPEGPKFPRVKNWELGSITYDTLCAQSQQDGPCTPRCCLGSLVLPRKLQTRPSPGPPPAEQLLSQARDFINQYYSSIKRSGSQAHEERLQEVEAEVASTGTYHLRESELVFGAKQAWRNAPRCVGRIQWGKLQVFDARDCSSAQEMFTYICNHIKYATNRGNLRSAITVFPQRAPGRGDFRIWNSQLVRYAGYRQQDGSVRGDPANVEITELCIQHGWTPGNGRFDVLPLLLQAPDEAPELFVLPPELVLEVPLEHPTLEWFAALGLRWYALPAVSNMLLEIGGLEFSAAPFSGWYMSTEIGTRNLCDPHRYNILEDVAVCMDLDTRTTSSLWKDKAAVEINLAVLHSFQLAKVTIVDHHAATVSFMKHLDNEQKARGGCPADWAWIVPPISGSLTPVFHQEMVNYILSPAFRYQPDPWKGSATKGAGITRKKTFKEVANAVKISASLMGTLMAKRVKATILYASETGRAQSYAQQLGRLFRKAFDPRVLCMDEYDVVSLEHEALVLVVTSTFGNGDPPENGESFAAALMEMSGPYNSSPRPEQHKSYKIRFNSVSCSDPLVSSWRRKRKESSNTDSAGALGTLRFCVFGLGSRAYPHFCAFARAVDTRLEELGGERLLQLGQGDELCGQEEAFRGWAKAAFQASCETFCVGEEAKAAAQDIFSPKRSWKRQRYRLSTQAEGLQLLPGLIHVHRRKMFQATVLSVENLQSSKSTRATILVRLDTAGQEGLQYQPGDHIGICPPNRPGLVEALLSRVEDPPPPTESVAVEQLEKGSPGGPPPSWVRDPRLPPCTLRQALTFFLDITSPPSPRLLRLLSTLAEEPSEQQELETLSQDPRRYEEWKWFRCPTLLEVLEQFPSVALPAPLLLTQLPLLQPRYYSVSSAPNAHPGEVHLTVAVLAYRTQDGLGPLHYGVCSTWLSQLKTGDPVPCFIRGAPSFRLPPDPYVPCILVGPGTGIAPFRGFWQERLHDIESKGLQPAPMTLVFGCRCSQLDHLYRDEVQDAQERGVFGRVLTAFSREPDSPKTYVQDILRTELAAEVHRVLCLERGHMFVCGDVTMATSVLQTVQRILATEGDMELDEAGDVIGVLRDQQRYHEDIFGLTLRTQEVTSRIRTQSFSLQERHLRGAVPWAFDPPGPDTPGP
Description: Inhibitory activity against endothelial nitric oxide synthase (eNOS).

Bounds are passed on as bounds.

T2 sequence (P29476 whole entry): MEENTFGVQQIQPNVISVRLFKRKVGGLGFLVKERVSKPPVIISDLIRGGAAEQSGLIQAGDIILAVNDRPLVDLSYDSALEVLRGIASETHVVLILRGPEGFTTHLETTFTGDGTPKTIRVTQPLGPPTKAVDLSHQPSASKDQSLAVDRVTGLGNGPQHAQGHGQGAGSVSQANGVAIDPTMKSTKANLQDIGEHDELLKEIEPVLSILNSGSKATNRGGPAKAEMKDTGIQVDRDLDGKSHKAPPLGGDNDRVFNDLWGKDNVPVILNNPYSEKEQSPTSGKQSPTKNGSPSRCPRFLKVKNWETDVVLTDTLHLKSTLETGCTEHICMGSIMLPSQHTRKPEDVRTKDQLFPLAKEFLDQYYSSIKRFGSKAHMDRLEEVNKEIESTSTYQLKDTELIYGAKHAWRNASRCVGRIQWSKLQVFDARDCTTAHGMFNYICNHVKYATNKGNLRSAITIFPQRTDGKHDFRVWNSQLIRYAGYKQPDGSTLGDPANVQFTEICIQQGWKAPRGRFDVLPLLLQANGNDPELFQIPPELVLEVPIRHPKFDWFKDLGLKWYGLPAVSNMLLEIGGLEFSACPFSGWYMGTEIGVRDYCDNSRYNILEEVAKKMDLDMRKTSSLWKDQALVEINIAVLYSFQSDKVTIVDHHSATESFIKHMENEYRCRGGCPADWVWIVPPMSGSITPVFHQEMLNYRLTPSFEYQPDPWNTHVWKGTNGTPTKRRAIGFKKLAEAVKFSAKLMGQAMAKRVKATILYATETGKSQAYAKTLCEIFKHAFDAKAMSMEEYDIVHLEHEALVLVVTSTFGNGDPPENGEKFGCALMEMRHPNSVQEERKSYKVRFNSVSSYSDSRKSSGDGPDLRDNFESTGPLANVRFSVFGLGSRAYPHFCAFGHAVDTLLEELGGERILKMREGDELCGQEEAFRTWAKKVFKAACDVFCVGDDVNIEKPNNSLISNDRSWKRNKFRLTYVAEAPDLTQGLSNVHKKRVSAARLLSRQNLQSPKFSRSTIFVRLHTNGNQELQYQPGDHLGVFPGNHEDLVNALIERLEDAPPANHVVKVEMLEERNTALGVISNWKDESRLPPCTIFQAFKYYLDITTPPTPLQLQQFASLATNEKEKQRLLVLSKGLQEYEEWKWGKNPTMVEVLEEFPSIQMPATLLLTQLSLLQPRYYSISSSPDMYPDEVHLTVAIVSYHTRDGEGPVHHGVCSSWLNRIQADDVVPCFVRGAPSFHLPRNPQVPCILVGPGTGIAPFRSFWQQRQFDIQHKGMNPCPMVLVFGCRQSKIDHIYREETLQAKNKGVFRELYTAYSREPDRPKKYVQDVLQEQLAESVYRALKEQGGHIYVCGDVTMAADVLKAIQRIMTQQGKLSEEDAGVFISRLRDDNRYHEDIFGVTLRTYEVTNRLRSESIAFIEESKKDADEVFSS

Usually IC50 stands for the midpoint of a concentration-inhibition curve. One may read the Ki as a dissociation constant, usually derived from enzyme kinetics or from competition with a known ligand. On to `N=C(NCCC[C@H](N)C(=O)NC1CNC(C(N)=O)C1)N[N+](=O)[O-]` (single isomer, unassigned), for which, in test [1], the Activity turned out to be 78%. Also, the IC50 was determined as 9.6 µM against Nitric oxide synthase 1 [2] and 441 µM in test [3]. In addition, the Ki on Nitric oxide synthase 1 [4] came to 1.1 µM; in test [5], 199 µM.

Regarding `N=C(NCCC[C@@H](N)C(=O)N1CC(N)C[C@@H]1C(N)=O)N[N+](=O)[O-]` (single isomer, unassigned; cis), the IC50 on Nitric oxide synthase 3 was above 100 µM; against Nitric oxide synthase 1 [2], around 100 µM.

The molecule `NC(=O)[C@@H]1C[C@@H](NC(=O)[C@@H](N)CCC/N=C(\N)N[N+](=O)[O-])CN1` registered an Activity in test [1] of 10%. The figures for the IC50 (on Nitric oxide synthase 1 [2]; in test [3]) were 0.64 µM and 65 µM, respectively. The molecule also registered a Ki in test [5] of 29 µM.

For `NC(=O)[C@@H]1C[C@@H](NC(=O)C(F)(F)F)CN1C(=O)[C@@H](N)CCC/N=C(\N)N[N+](=O)[O-]`, the IC50 on Nitric oxide synthase 3 was above 100 µM; against Nitric oxide synthase 1 [2] it was around 100 µM.

For the molecule `NC(=O)[C@@H]1C[C@@H](N)CN1C(=O)[C@@H](N)CCC/N=C(\N)N[N+](=O)[O-]`, the IC50 at Nitric oxide synthase 3 is above 100 µM; on Nitric oxide synthase 1 [2], around 100 µM.

These data come from ChEMBL document CHEMBL1137082, “Potent and selective conformationally restricted neuronal nitric oxide synthase inhibitors” (J Med Chem, 2004).
